Measured values reported in ChEMBL document CHEMBL3526119, “Effect of the CYP2C8 genotype on the pharmacokinetics and pharmacodynamics of repaglinide” (Drug Metab Dispos, 2011).

What was measured:
Assay type in all cases: ADME, organism-based
Conditions in all cases: in vivo
[1] = Oral bioavailability in human
[2] = test system: Homo sapiens; experiment: Mean change in blood glucose concentration in healthy white human plasma with CYP2C8*1/*1 genotype at 2 mg, po up to 6 hrs
Procedure, shortened: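 Single 2 mg oral dose in healthy Caucasian volunteers genotyped for CYP2C8*3, with SLCO1B1 521T>C also typed. […] Mean change is the average difference between values up to 6 h post-dose and baseline. Fasting lasted to 6 h. Mean with 95% CI or SD by genotype group.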

[3] = Cmax in healthy white human with SLCO1B1 521TT/CYP2C8*3/*3 combined genotype at 2 mg, po; design: dose 2 mg, route oral
Procedure, shortened: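 Healthy Caucasians genotyped for CYP2C8*3 and SLCO1B1 521T>C were given a single oral 2 mg dose of repaglinide, and alcohol, caffeine and grapefruit were withheld. Plasma was sampled before dosing and at 15 times from 0.25 to 24 h. Drug was measured by LC-MS/MS against diclofenac internal standard, linear 0.098–79.139 µg/L. Noncompartmental analysis: Cmax taken as observed; AUC by linear/log-linear trapezoidal rule extrapolated to infinity.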

SMILES: CCOc1cc(CC(=O)N[C@@H](CC(C)C)c2ccccc2N2CCCCC2)ccc1C(=O)O [REPAGLINIDE]
- bioavailability [1]: 60%
- Activity [2]: -0.42 mM
- Cmax [3]: 36.6 ng/mL
